Assay results from different studies.
Each line is one published result; the experiments were not run side by side.
Target: Mitogen-activated protein kinase kinase kinase kinase 4 (MAP4K4, Homo sapiens, UniProt O95819)

Structure (SMILES)	assay	conditions	measurement	result
O=c1[nH]c2ccccc2n1C1CCN(Cc2ccc(-c3[nH]c4cc5ncnc5cc4nc3-c3ccccc3)cc2)CC1	cell-free assay	0.5 µM	remaining signal	99.5%
Cn1cc(-c2cccc(N3CCc4c(sc5c4CC(C)(C)C5)C3=O)c2CO)cc(Nc2ccncn2)c1=O	enzyme activity, inhibitor	1 µM	inhibition	4%
COc1ncccc1-c1cnn2ccc(N3CCN(C(=O)OC(C)C)CC3)nc12	binding, competition with immobilised ligand	1 µM	remaining binding	83%
Nc1ncc(-c2nc(N3CCOCC3)nc(N3CCOCC3)n2)c(C(F)F)n1	binding, competition with immobilised ligand	10 µM	remaining binding	100%
Cc1nn(C)cc1-c1nc2c(N3CCN(Cc4ccc(Cl)cc4)CC3)c(Cl)cnc2[nH]1	binding, competition with immobilised ligand	1 µM	remaining binding	88%
N#CC1(c2ccccn2)CCN(Cc2cc(C(=O)O)c(=O)n3ccccc23)CC1	cell-free assay, competition with immobilised ligand	1 µM	remaining binding	87%
Cn1cc(-c2cc(F)cc(N3CCn4c(cc5c4CCCC5)C3=O)c2CO)cc(Nc2ccc(N3CCN(C4COC4)CC3)cn2)c1=O	enzyme activity, inhibitor	0.1 µM	inhibition	23%
CC(C)(C)c1cc(C=C(C#N)C#N)cc(Br)c1O	enzyme activity, inhibitor	0.5 µM	remaining activity	96.2%
Cn1cncc1[C@](O)(COc1ccc(C#N)cc1-c1ccc(OC(F)(F)F)cc1)c1ccc(C#N)cc1	cell-free assay, competition with immobilised ligand	1 µM	remaining binding	100%
